Experimental findings from ChEMBL document CHEMBL1132299, “Phosphinic pseudo-tripeptides as potent inhibitors of matrix metalloproteinases: a structure-activity study” (J Med Chem, 1999) are described below.

Test [1] addresses T1, Interstitial collagenase (Homo sapiens) (UniProt P03956).
T1 sequence (whole entry): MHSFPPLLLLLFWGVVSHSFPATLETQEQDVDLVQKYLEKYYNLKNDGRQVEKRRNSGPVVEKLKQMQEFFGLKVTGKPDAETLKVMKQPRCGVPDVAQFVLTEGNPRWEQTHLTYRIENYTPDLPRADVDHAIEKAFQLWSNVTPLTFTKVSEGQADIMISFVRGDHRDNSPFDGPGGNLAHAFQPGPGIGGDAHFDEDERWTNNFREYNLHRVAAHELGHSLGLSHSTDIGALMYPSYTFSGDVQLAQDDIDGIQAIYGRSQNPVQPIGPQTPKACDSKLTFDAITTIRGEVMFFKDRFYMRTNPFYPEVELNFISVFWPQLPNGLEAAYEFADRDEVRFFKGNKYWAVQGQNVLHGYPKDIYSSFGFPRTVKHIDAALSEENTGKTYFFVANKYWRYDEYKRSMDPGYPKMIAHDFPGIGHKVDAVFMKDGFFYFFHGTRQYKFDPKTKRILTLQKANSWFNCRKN
Description: In vitro inhibition of MMP-1 at 2 uM.

Test [2] has as its target T2, Matrilysin (Homo sapiens) (UniProt P09237).
T2 sequence (whole entry): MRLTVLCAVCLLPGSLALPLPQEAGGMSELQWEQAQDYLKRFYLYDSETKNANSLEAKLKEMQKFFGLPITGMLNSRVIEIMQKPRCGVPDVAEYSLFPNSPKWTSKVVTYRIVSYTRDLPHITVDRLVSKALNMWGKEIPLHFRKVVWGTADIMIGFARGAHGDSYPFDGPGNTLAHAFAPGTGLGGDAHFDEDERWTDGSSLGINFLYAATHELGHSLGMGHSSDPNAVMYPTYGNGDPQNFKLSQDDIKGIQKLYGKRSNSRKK
Briefly: In vitro inhibition of MMP-7 at 2 uM.

For test [3], the target named is T3, Neutrophil collagenase (Homo sapiens, UniProt P22894). Briefly: Inhibition of matrix metalloprotease-8. In outline: (§1)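 Full-length human pro-MMP-2, -9 and -8 were expressed in NSO myeloma cells and activated with 4-aminophenylmercuric acetate just before use. Run at 25 °C in 50 mM Tris/HCl pH 6.8, 10 mM CaCl2, with 0.2–5 nM enzyme and 6 µM Mca-Pro-Leu-Gly-Leu-Dpa-Ala-Arg-NH2; fluorescence 340/400 nm, 30 min. Km: MMP-2 49, MMP-9 14, MMP-8 61 µM. Triplicate, five inhibitor levels; Ki by Horovitz–Levitski.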
Target sequence in this assay (P22894 whole entry): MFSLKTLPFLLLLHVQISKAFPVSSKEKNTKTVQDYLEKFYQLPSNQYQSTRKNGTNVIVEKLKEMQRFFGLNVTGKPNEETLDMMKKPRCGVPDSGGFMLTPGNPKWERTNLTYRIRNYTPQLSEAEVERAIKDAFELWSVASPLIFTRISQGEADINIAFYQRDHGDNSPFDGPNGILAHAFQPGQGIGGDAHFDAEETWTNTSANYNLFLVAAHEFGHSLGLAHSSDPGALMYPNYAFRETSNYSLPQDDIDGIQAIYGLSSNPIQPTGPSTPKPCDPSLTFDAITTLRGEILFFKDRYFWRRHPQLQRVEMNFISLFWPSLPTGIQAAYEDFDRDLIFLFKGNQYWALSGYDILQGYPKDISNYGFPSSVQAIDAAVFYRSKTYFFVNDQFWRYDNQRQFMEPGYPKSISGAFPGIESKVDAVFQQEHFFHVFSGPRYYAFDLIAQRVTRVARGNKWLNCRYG

For test [4], the target named is T4, Matrix metalloproteinase-14 (Homo sapiens, UniProt P50281). Description: Binding affinity against matrix metalloprotease-14 MTI-MMP. A digest of the protocol:
(§2)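 Catalytic domains of human MMP-14 and MMP-7 were expressed in E. coli BL21 DE3 pLysS. Buffer 50 mM Tris/HCl pH 6.8, 10 mM CaCl2, 25 °C; 0.2–5 nM enzyme; 6 µM Mca-Pro-Leu-Gly-Leu-Dpa-Ala-Arg-NH2 read by fluorescence (ex 340, em 400 nm) for 30 min. Km: MMP-14 21, MMP-7 67 µM. Five inhibitor concentrations in triplicate; Ki by Horovitz–Levitski method.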

The target of test [5] is T5, 72 kDa type IV collagenase (Homo sapiens, UniProt P08253). Briefly: Binding affinity against matrix metalloprotease-2 (gelatinase-A). In outline: as §1
Target sequence in this assay (P08253 whole entry): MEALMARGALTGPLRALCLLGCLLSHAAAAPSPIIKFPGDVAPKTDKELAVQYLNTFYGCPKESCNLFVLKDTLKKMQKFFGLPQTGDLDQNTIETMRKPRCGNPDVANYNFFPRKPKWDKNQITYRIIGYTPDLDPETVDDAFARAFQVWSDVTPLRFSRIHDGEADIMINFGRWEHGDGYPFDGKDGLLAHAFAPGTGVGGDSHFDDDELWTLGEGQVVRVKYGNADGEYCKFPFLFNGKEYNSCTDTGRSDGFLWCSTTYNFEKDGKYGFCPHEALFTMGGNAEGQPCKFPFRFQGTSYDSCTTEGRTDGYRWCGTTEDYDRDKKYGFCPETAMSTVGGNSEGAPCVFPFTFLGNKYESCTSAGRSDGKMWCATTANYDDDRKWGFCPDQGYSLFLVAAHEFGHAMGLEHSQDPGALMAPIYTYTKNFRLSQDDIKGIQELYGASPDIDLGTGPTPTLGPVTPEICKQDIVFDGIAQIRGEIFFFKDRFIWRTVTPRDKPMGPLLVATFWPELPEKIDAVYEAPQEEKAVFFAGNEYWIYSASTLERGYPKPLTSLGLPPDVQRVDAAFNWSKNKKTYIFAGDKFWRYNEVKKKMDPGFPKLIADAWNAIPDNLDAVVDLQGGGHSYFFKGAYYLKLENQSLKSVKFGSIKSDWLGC
The target in another test is T6, Stromelysin-3 (Mus musculus, UniProt Q02853).
T6 sequence (Q02853 whole entry): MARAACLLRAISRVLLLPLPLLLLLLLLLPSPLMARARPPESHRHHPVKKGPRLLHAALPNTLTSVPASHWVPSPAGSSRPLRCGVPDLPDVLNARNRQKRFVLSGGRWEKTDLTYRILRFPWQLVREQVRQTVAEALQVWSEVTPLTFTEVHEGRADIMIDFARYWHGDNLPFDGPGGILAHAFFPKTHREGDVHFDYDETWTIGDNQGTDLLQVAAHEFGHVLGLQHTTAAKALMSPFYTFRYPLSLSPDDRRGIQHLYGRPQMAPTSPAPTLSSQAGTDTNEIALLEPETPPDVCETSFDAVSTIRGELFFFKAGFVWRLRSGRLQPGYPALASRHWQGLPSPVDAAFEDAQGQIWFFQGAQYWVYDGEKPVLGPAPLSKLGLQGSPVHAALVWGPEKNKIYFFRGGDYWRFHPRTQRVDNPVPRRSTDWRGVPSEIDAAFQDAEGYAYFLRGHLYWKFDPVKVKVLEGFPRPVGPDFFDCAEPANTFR
Briefly: Binding affinity against matrix metalloprotease-11. A digest of the protocol:
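Mouse MMP-11 catalytic domain from E. coli BL21 DE3 pLysS, assayed in stirred quartz cuvettes in 50 mM Tris/HCl pH 6.8, 10 mM CaCl2 at 25 °C. Substrate was Mca-Pro-Leu-Ala-Cys(OMeBn)-Trp-Ala-Arg-Dpa-NH2 (Km 0.2 µM), with fluorescence read-out. Percent inhibition was measured in triplicate at five concentrations (20–80% range), and Ki was derived by the Horovitz–Levitski method.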

In test [6] the target is T7, Matrix metalloproteinase-9 (Homo sapiens, UniProt P14780). Briefly: Binding affinity against matrix metalloprotease-9 (gelatinase-B). In outline: as §1
T7 sequence (P14780 whole entry): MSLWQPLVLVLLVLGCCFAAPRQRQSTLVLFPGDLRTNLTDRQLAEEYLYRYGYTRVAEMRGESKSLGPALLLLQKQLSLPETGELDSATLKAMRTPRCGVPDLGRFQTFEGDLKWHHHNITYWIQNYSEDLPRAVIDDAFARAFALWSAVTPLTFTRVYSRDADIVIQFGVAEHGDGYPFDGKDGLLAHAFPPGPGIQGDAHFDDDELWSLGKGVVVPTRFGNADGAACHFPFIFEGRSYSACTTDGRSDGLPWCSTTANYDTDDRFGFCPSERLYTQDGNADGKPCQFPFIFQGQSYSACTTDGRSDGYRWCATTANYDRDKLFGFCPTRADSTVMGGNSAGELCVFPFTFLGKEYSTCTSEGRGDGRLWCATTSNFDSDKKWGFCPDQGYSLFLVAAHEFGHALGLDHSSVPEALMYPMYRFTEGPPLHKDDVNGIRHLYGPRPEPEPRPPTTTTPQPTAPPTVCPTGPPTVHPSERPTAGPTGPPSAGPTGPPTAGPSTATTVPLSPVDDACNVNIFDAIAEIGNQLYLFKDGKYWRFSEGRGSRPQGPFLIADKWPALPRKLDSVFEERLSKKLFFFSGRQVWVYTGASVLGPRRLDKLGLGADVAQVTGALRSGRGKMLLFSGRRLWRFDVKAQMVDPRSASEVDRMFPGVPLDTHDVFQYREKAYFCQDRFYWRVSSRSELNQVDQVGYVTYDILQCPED
The next test concerns the target T8, Matrilysin (Homo sapiens, UniProt P09237).
T8 sequence (P09237 whole entry): T2 sequence (whole entry)
Briefly: Inhibition of Matrix metalloprotease-7 Matrilysin. In outline:
as §2

Test [7] concerns the target T3, Neutrophil collagenase. Description: Compound was tested for its binding affinity against MMP-8 HNC at 1 uM.
Target sequence in this assay (P22894 101-467 limits assumed): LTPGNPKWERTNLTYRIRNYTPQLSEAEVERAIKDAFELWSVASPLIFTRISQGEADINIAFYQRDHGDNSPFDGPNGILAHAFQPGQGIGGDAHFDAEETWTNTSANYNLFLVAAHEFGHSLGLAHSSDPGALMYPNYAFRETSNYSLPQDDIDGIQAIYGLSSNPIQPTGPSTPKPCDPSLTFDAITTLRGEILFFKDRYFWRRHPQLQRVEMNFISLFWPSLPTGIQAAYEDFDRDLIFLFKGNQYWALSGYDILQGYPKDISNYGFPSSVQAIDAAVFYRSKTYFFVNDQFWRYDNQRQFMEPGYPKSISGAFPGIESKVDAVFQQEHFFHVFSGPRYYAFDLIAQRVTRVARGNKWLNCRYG
The target in test [8] is T7, Matrix metalloproteinase-9. Briefly: Inhibition of Matrix metalloprotease-9, gelatinase-B at 2 uM.
Test [9] concerns the target T9, Stromelysin-3 (Mus musculus) (UniProt Q02853).
T9 sequence (whole entry): T6 sequence (Q02853 whole entry)
The note with it: Homo sapiens; 1 uM.

For test [10], the target named is T5, 72 kDa type IV collagenase. Description: Inhibition of MMP-2 gelatinase-A at 2 uM.
Target sequence in this assay (P08253 110-660 limits assumed): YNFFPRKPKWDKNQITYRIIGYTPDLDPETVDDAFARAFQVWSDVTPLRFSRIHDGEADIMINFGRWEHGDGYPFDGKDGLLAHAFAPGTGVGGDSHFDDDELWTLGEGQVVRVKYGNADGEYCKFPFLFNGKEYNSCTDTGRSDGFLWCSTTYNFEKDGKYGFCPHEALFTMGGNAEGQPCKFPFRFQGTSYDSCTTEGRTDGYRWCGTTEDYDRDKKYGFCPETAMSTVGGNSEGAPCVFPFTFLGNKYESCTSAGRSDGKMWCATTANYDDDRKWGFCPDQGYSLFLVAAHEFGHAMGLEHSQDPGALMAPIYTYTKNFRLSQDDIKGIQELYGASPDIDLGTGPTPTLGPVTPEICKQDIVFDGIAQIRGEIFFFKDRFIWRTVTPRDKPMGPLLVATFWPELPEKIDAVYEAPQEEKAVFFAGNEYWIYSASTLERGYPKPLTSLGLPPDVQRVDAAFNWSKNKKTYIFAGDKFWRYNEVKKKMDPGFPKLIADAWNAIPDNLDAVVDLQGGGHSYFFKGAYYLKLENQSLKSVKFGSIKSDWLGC
The target in test [11] is T4, Matrix metalloproteinase-14. Description: Inhibition of MMP-14 membrane-type-MMP at 10 uM. In outline:
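Human MMP-14 catalytic domain, expressed in E. coli BL21 DE3 pLysS. Assay in 50 mM Tris/HCl pH 6.8 with 10 mM CaCl2 at 25 °C, using 0.2–5 nM enzyme and 6 μM Mca-Pro-Leu-Gly-Leu-Dpa-Ala-Arg-NH2. Reaction started by adding substrate; fluorescence read at 400 nm (ex 340 nm) over 30 min. Time-dependent inhibitors were preincubated with enzyme for at least 1 h. Percent inhibition from triplicates.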

In the case of `CC(NC(=O)OCc1ccccc1)P(=O)(O)CC(CCCc1ccccc1)C(=O)NC(Cc1c[nH]c2ccccc12)C(N)=O` (centres undefined), the values for the inhibition in [1] and in test [2] were 30% and 4%, respectively.

In the case of `NC(=O)[C@@H](Cc1c[nH]c2ccccc12)NC(=O)C(CCCc1ccccc1)CP(=O)(O)C(Cc1ccccc1)NC(=O)OCc1ccccc1` (some centres undefined), the inhibition in [1] stood at 23%; in test [2] it was 8%. Also, the Ki at Neutrophil collagenase [3] is 2.5 nM; in test [4], 105 nM; in [5], 20 nM; at Stromelysin-3 it was 5 nM; in test [6], 10 nM.

`CC(=O)NC(Cc1ccccc1)P(=O)(O)CC(CCCc1ccccc1)C(=O)NC(Cc1c[nH]c2ccccc12)C(N)=O` (centres undefined): the inhibition in test [1] was found to be 43%; in test [2] it was 28%.

`CC(C)CC(CP(=O)(O)C(Cc1ccccc1)NC(=O)OCc1ccccc1)C(=O)NC(Cc1c[nH]c2ccccc12)C(N)=O` (centres undefined) showed an inhibition in test [1] of 45%. Besides, the Ki on Neutrophil collagenase [3] worked out at 40 nM; in test [4], 192 nM; in test [5] it was 202 nM; at Stromelysin-3 it was 22 nM; in test [6], 65 nM; at Matrilysin, 210 nM.

Take `CC(NC(=O)OCc1ccccc1)P(=O)(O)CC(CCc1ccccc1)C(=O)NC(Cc1c[nH]c2ccccc12)C(N)=O` (centres undefined): the inhibition in [1] came out at 23%; in test [2] it was 3%.

In the case of `COc1ccc(CSCC(CP(=O)(O)C(Cc2ccccc2)NC(=O)OCc2ccccc2)C(=O)NC(Cc2c[nH]c3ccccc23)C(N)=O)cc1` (centres undefined), the inhibition in [1] is 13%; in test [2], 20%. Moreover, the Ki on Neutrophil collagenase [3] turned out to be 0.7 nM; in test [4], 22 nM; in [5], 6 nM; at Stromelysin-3, 2 nM; in [6], 3 nM.

Turning to `NC(=O)C(Cc1c[nH]c2ccccc12)NC(=O)C(CCCc1ccccc1)CP(=O)(O)C(Cc1ccccc1)NC(=O)COCc1ccccc1` (centres undefined), the inhibition in [1] stood at 43%; in test [2] it was 52%.

Regarding `CCCCCCCC(CP(=O)(O)C(Cc1ccccc1)NC(=O)OCc1ccccc1)C(=O)NC(Cc1c[nH]c2ccccc12)C(N)=O` (centres undefined), the inhibition came out at 27% in test [1] and 4% in test [2]. Moreover, the Ki at Neutrophil collagenase [3] was found to be 6 nM; in [4] it was 271 nM; in test [5], 75 nM; at Stromelysin-3, 34 nM; in test [6] it was 30 nM.

For `NC(=O)[C@H](Cc1c[nH]c2ccccc12)NC(=O)C(CCCc1ccccc1)CP(=O)(O)C(Cc1ccccc1)NC(=O)OCc1ccccc1` (some centres undefined), the inhibition in [1] is 0%; in test [2], 0%; on Neutrophil collagenase [7] it was 2%; in test [8] it was 14%; in test [9] it was 1%; in [10], 6%.

Consider `NC(=O)C(Cc1c[nH]c2ccccc12)NC(=O)C(COCc1ccccc1)CP(=O)(O)C(Cc1ccccc1)NC(=O)OCc1ccccc1` (centres undefined), for which the inhibition was determined as 9% in test [1] and 3% in [2].

For the compound `CC(NC(=O)OCc1ccccc1)P(=O)(O)CC(CSCc1ccccc1)C(=O)NC(Cc1c[nH]c2ccccc12)C(N)=O` (centres undefined), the inhibition in [1] amounted to 45%; in [2], 2%. On Neutrophil collagenase [3], this compound displayed a Ki below 0.5 nM.

Take `NC(=O)C(Cc1c[nH]c2ccccc12)NC(=O)C(CCCc1ccccc1)CP(=O)(O)C(Cc1ccccc1)NC(=O)CNc1ccccc1` (centres undefined): the values for the inhibition in test [1] and in test [2] were 49% and 28%, respectively. In addition, the Ki stood at 4.5 nM on Neutrophil collagenase [3]; 73 nM in test [4]; 17 nM in test [5]; 15 nM at Stromelysin-3; 6 nM in test [6].

With `CC(NC(=O)OCc1ccccc1)P(=O)(O)CC(Cc1ccccc1)C(=O)NC(Cc1c[nH]c2ccccc12)C(N)=O` (centres undefined), the inhibition in test [1] is 24%; in [2], 8%.

On to `NC(=O)C(Cc1c[nH]c2ccccc12)NC(=O)C(CCc1ccccc1)CP(=O)(O)C(Cc1ccccc1)NC(=O)OCc1ccccc1` (centres undefined), for which the inhibition worked out at 10% in [1] and 7% in test [2].

As to `NC(=O)C(Cc1c[nH]c2ccccc12)NC(=O)C(CCCc1ccccc1)CP(=O)(O)C(Cc1ccccc1)NC(=O)c1cc2cc(Cl)cc(Cl)c2oc1=O` (centres undefined), the inhibition in [1] stood at 62%; in [2], 52%. Besides, the Ki at Neutrophil collagenase [3] came out at 17 nM; in test [4], 217 nM; in test [5], 100 nM; on Stromelysin-3, 5 nM; in test [6], 110 nM.

In the case of `NC(=O)C(Cc1c[nH]c2ccccc12)NC(=O)C(CCCCc1ccccc1)CP(=O)(O)C(Cc1ccccc1)NC(=O)OCc1ccccc1` (centres undefined), the results for the inhibition in test [1] and in test [2] were 5% and 7%, respectively. Moreover, the Ki at Neutrophil collagenase [3] came out at 4.3 nM; in test [4], 580 nM; in test [5], 145 nM; on Stromelysin-3, 33 nM; in test [6], 70 nM.

Consider `NC(=O)C(Cc1c[nH]c2ccccc12)NC(=O)C(CCCc1ccccc1)CP(=O)(O)C(Cc1ccccc1)NC(=O)CNc1cc(Cl)ccc1O` (centres undefined), for which the inhibition stood at 72% in test [1] and 65% in [2]. The Ki is 7.5 nM at Neutrophil collagenase [3]; 63 nM in test [4]; 30 nM in [5]; 10 nM on Stromelysin-3; 34 nM in test [6].

`CC(NC(=O)OCc1ccccc1)P(=O)(O)CC(COCc1ccccc1)C(=O)NC(Cc1c[nH]c2ccccc12)C(N)=O` (centres undefined): the inhibition in test [1] was found to be 15%; in test [2], 1%.

With `CC(CP(=O)(O)C(Cc1ccccc1)NC(=O)OCc1ccccc1)C(=O)NC(Cc1c[nH]c2ccccc12)C(N)=O` (centres undefined), the inhibition in test [11] was determined as 0%; in [1], 20%; in test [2], 0%; on Neutrophil collagenase [7], 9%; in test [8], 0%; in test [10], 0%.

In turn, `NC(=O)C(Cc1c[nH]c2ccccc12)NC(=O)C(CCc1ccc2ccccc2c1)CP(=O)(O)C(Cc1ccccc1)NC(=O)OCc1ccccc1` (centres undefined) gave an inhibition in [1] of 0%. Moreover, the Ki was 34 nM at Neutrophil collagenase [3]; 125 nM in [4]; 30 nM in test [5]; 12 nM at Stromelysin-3; 55 nM in [6]; 2100 nM at Matrilysin.
